Reference: ChEMBL document CHEMBL5712911, “A homogeneous bioluminescent immunoassay to probe cellular signaling pathway regulation” (Commun Biol, 2020)
The source made the active and inactive calls. The calls are words filed in the database; no cut-off is given here.

Key:
[1] = Effect on total IkappaBalpha level in human MCF7 cells measured after 4 hrs by NanoBiT cell-based immunoassay; type: toxicity; conditions: mcf7, 4 h
Summary of the method: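 MCF-7 cells (50,000/well) held overnight at 37 °C, 5% CO2 without serum, then given a compound titration for 4 h. Lysed 20 min in buffer with 0.1% digitonin and protease/phosphatase inhibitors; mouse and rabbit anti-IκBα primaries plus NanoBiT-labelled anti-mouse/anti-rabbit secondaries added, 90 min at 23 °C; Nano-Glo substrate; luminescence read. Means ± S.E.M., n = 3 technical replicates.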

[2] = test system: Primary mammary epithelial cell; experiment: Inhibition of IKK in human primary mammary epithelial cells assessed as reduction in IL-1beta-induced IkappaBalpha phosphorylation at serine 32 residue preincubated for 1 hr followed by IL-1beta-stimulation and measured after 10 mins by NanoBiT cell-based immunoassay; conditions: time 70.0 min
MCF7 [3] = experiment: Inhibition of IKK in human MCF7 cells assessed as reduction in IL-1beta-induced IkappaBalpha phosphorylation at serine 32 residue preincubated for 1 hr followed by IL-1beta-stimulation and measured after 10 mins by NanoBiT cell-based immunoassay; conditions: dose 10.0 µM, time 70.0 min
Ramos [4] = experiment: Inhibition of IKK in human Ramos cells assessed as reduction in IL-1beta-induced IkappaBalpha phosphorylation at serine 32 residue preincubated for 1 hr followed by IL-1beta-stimulation and measured after 10 mins by NanoBiT cell-based immunoassay; conditions: time 70.0 min
MCF7 [5] = experiment: Inhibition of IKK in human MCF7 cells assessed as reduction in TNFalpha-induced p65 phosphorylation at serine 536 residue at 10 uM preincubated for 1 hr followed by TNFalpha-stimulation and measured after 10 mins by NanoBiT cell-based immunoassay; conditions: time 70.0 min
HeLa [6] = experiment: Inhibition of IKK in human HeLa cells assessed as reduction in IL-1beta-induced IkappaBalpha phosphorylation at serine 32 residue preincubated for 1 hr followed by IL-1beta-stimulation and measured after 10 mins by NanoBiT cell-based immunoassay; conditions: time 70.0 min
HeLa [7] = experiment: Inhibition of IKK in human HeLa cells assessed as reduction in TNFalpha-induced IkappaBalpha phosphorylation at serine 32 residue preincubated for 1 hr followed by TNFalpha-stimulation and measured after 10 mins by NanoBiT cell-based immunoassay; conditions: time 70.0 min
MCF7 [8] = experiment: Inhibition of IKK in human MCF7 cells assessed as effect on TNFalpha-induced p65 expression at 10 uM preincubated for 1 hr followed by TNFalpha-stimulation and measured after 10 mins by NanoBiT cell-based immunoassay; conditions: time 70.0 min
MCF7 [9] = experiment: Inhibition of IKK in human MCF7 cells assessed as reduction in TNFalpha-induced total IkappaBalpha expression at 10 uM preincubated for 1 hr followed by TNFalpha-stimulation and measured after 10 mins by NanoBiT cell-based immunoassay; conditions: time 70.0 min
[10] = test system: Primary mammary epithelial cell; experiment: Inhibition of IKK in human primary mammary epithelial cells assessed as reduction in TNFalpha-induced IkappaBalpha phosphorylation at serine 32 residue preincubated for 1 hr followed by TNFalpha-stimulation and measured after 10 mins by NanoBiT cell-based immunoassay; conditions: time 70.0 min
MCF7 [11] = experiment: Inhibition of IKK in human MCF7 cells assessed as reduction in IL-1beta-induced p65 phosphorylation at serine 536 residue preincubated for 1 hr followed by IL-1beta-stimulation and measured after 10 mins by NanoBiT cell-based immunoassay; conditions: time 70.0 min
Ramos [12] = experiment: Inhibition of IKK in human Ramos cells assessed as reduction in TNFalpha-induced IkappaBalpha phosphorylation at serine 32 residue preincubated for 1 hr followed by TNFalpha-stimulation and measured after 10 mins by NanoBiT cell-based immunoassay; conditions: time 70.0 min
MCF7 [13] = experiment: Inhibition of IKK in human MCF7 cells assessed as reduction in TNFalpha-induced IkappaBalpha degradation preincubated for 1 hr followed by TNFalpha-stimulation and measured after 30 mins by NanoBiT cell-based immunoassay; conditions: time 1.5 hrs
Summary of the method: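 MCF-7 cells (50,000/well, seeded overnight) were preincubated 1 h with graded inhibitor concentrations, then stimulated with TNFα (50 ng per ml, 30 min). Digitonin lysis was followed by NanoBiT total IκBα immunoassay: a rabbit/mouse primary pair plus SmBiT/LgBiT-labelled secondaries for 90 min at 23 °C, then Nano-Glo substrate and luminescence read. IC50 was taken from the dose–response.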

MCF7 [14] = experiment: Inhibition of IKK in human MCF7 cells assessed as reduction in TNFalpha-induced IkappaBalpha phosphorylation at serine 32 residue at 10 uM preincubated for 1 hr followed by TNFalpha-stimulation and measured after 10 mins by NanoBiT cell-based immunoassay; conditions: time 70.0 min
[15] = Effect on total AKT expression in human MCF7 cells at 20 uM measured after 1 hr by NanoBiT cell-based immunoassay; type: toxicity; conditions: mcf7, 1 h
Summary of the method: (§1)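 MCF-7 cells, 50,000/well, were held overnight without serum. They were pretreated 1 h with 20 µM inhibitor, then given insulin (1 µM, 10 min). After 20 min digitonin lysis with protease/phosphatase inhibitors, AKT S473 phosphorylation (20) or total AKT (1) was read by NanoBiT immunoassay (antibody mix 90 min, 23 °C; Nano-Glo luminescence). Means ± S.E.M., n = 3 technical replicates.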

MCF7 [16] = experiment: Inhibition of PI3K in human MCF7 cells assessed as reduction in insulin-induced AKT T308 phosphorylation preincubated for 1 hr followed by insulin stimulation and measured after 10 mins by NanoBiT cell-based immunoassay; conditions: time 70.0 min
MCF7 [17] = experiment: Inhibition of PI3K in human MCF7 cells assessed as reduction in insulin-induced AKT S473 phosphorylation at 20 uM preincubated for 1 hr followed by insulin stimulation and measured after 10 mins by NanoBiT cell-based immunoassay; conditions: time 70.0 min; summary of the method: as §1
MCF7 [18] = experiment: Inhibition of PI3K in human MCF7 cells assessed as reduction in IGF1-induced AKT S473 phosphorylation preincubated for 1 hr followed by IGF1 stimulation and measured after 10 mins by NanoBiT cell-based immunoassay; conditions: time 70.0 min
MCF7 [19] = experiment: Inhibition of PI3K in human MCF7 cells assessed as reduction in insulin-induced AKT S473 phosphorylation preincubated for 1 hr followed by insulin stimulation and measured after 10 mins by NanoBiT cell-based immunoassay; conditions: time 70.0 min
Summary of the method: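 For this dose–response, serum-starved MCF-7 cells (50,000/well, overnight without serum) were pretreated 1 h with a concentration series of inhibitor, then stimulated with insulin (1 µM, 10 min). p-AKT S473 was measured by NanoBiT immunoassay: digitonin lysis 20 min, primary pair plus NanoBiT secondaries 90 min at 23 °C, Nano-Glo luminescence. IC50 was derived from the titration.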

[20] = Effect on total STAT3 expression in human A-431 cells at 1 uM measured after 1 hr by NanoBiT cell-based immunoassay; type: toxicity; conditions: a-431, 1 h
Summary of the method: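 A431 cells, 50,000/well, were kept overnight in serum-free medium. […] Total STAT3 was measured by NanoBiT immunoassay after 20 min digitonin lysis (antibody mix 90 min, 23 °C; Nano-Glo luminescence). Means ± S.E.M., n = 3 technical replicates.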

**Q.** Which Activity [1] does the source give for `C[C@]12CC[C@@H]3c4ccc(O)cc4C[C@@H](CCCCCCCCC[S+]([O-])CCCC(F)(F)C(F)(F)F)[C@H]3[C@@H]1CC[C@@H]2O` (stereo not given in full) [FULVESTRANT] here?
**A.** Non-Toxic

**Q.** What does the source list for `O=C(c1ccc(Nc2nccc(-c3cc4ccccc4s3)n2)cc1)N1CCC(N2CCCC2)CC1`?
**A.** inhibition [2]: Active; inhibition (MCF7 [3]): Active; inhibition (Ramos [4]): Active; inhibition (MCF7 [5]): Active; inhibition (HeLa [6]): Active; inhibition (HeLa [7]): Active; inhibition (MCF7 [8]): inactive; inhibition (MCF7 [9]): Active; inhibition [10]: Active; inhibition (MCF7 [11]): Active; inhibition (Ramos [12]): Active; inhibition (MCF7 [13]): Dose-Dependent Effect; inhibition (MCF7 [14]): Active

**Q.** Which Activity [15] does the source give for `O=c1cc(N2CCOCC2)oc2c(-c3ccccc3)cccc12` [LY-294002] here?
**A.** Non-Toxic

**Q.** And the inhibition (MCF7 [16])?
**A.** Active

**Q.** And the inhibition (MCF7 [17])?
**A.** Active

**Q.** What about the inhibition (MCF7 [18]) of the same compound?
**A.** Active

**Q.** And the inhibition (MCF7 [19])?
**A.** Dose-Dependent Effect

**Q.** Which Activity [20] does the source give for `N#CC[C@H](C1CCCC1)n1cc(-c2ncnc3[nH]ccc23)cn1` [RUXOLITINIB] here?
**A.** Non-Toxic
